Data reported in ChEMBL document CHEMBL4715822, “Structure-based lead optimization to improve antiviral potency and ADMET properties of phenyl-1H-pyrrole-carboxamide entry inhibitors targeted to HIV-1 gp120” (Eur J Med Chem, 2018).

Assays:
[1] = tested on: Human immunodeficiency virus 1; assay: Antiviral activity against clinical isolate HIV-1 93BR019 infected in human PBMC cells assessed as reduction in viral transmission to TZM-bl cells pretreated for 1 hr before viral transmission and further incubated for 48 hrs by luciferase based assay; assay type: functional, cell-based; conditions: Human immunodeficiency virus 1, 93BR019, PBMC
[2] = tested on: Human immunodeficiency virus 1; assay: Antiviral activity against clinical isolate HIV-1 93RW034 infected in human PBMC cells assessed as reduction in viral transmission to TZM-bl cells pretreated for 1 hr before viral transmission and further incubated for 48 hrs by luciferase based assay; assay type: functional, organism-based; conditions: Human immunodeficiency virus 1, 93RW034, PBMC
[3] = tested on: Human immunodeficiency virus 1; assay: Antiviral activity against pseudovirus HIV-1 HXB-2 harboring Env M426L mutant infected in human U87.CD4.CXCR4 cells assessed as reduction in viral infection pretreated for 30 mins before viral infection and measured after 3 days by luciferase based assay; assay type: functional, cell-based, M:B_HXB2R
Outline: (§1)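 Pseudoviruses made in HEK293T by co-transfecting an Env-deleted backbone (pSG3Δenv or pNL4-3.Luc.R-.E-) with an HXB-2 Env plasmid carrying single or double substitutions; Env sequences confirmed by sequencing. Virus pretreated 30 min with graded compound, added to U87-CD4-CXCR4 cells (1 × 10⁴/well, plated overnight), incubated 3 days. Cells lysed, luciferase measured, IC50 calculated.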

[4] = tested on: Human immunodeficiency virus 1; assay: Antiviral activity against Laboratory adapted HIV-1 BaL infected in human PBMC cells assessed as reduction in viral transmission to TZM-bl cells pretreated for 1 hr before viral transmission and further incubated for 48 hrs by luciferase based assay; assay type: functional, cell-based; conditions: Human immunodeficiency virus 1, BaL
Outline: (§2)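 PBMC from healthy HIV-negative donors infected with replication-competent virus in the presence of 30 μg/ml DEAE-dextran. On day 4 post-infection, cells washed free of virus and counted. 2 × 10⁴ infected PBMC/well pretreated with escalating compound for 1 h at 37 °C, then co-cultured 48 h with TZM-bl targets (10⁴/well, plated 24 h before). TZM-bl lysed, luciferase read, IC50 calculated.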

[5] = tested on: Human immunodeficiency virus 1; assay: Antiviral activity against pseudovirus HIV-1 HXB-2 harboring Env A204D mutant infected in human U87.CD4.CXCR4 cells assessed as reduction in viral infection pretreated for 30 mins before viral infection and measured after 3 days by luciferase based assay; assay type: functional, cell-based, M:B_HXB2R; outline: as §1
[6] = tested on: Human immunodeficiency virus 1; assay: Antiviral activity against pseudovirus HIV-1 HXB-2 harboring Env M434I mutant infected in human U87.CD4.CXCR4 cells assessed as reduction in viral infection pretreated for 30 mins before viral infection and measured after 3 days by luciferase based assay; assay type: functional, cell-based, M:B_HXB2R; outline: as §1
[7] = tested on: Human immunodeficiency virus 1; assay: Antiviral activity against clinical isolate HIV-1 RU570 infected in human PBMC cells assessed as reduction in viral transmission to TZM-bl cells pretreated for 1 hr before viral transmission and further incubated for 48 hrs by luciferase based assay; assay type: functional, cell-based; conditions: Human immunodeficiency virus 1, RU570, PBMC
[8] = tested on: Human immunodeficiency virus 1; assay: Antiviral activity against pseudovirus HIV-1 HXB-2 harboring Env M434I/I595F double mutant infected in human U87.CD4.CXCR4 cells assessed as reduction in viral infection pretreated for 30 mins before viral infection and measured after 3 days by luciferase based assay; assay type: functional, cell-based, M:B_HXB2R; outline: as §1
[9] = tested on: Human immunodeficiency virus 1; assay: Antiviral activity against clinical isolate HIV-1 Ru132 infected in human PBMC cells assessed as reduction in viral transmission to TZM-bl cells pretreated for 1 hr before viral transmission and further incubated for 48 hrs by luciferase based assay; assay type: functional, cell-based; conditions: Human immunodeficiency virus 1, Ru132, PBMC; outline: as §2
[10] = tested on: Human immunodeficiency virus 1; assay: Antiviral activity against clinical isolate HIV-1 93RW018 infected in human PBMC cells assessed as reduction in viral transmission to TZM-bl cells pretreated for 1 hr before viral transmission and further incubated for 48 hrs by luciferase based assay; assay type: functional, organism-based; conditions: Human immunodeficiency virus 1, 93RW018, PBMC
[11] = tested on: Human immunodeficiency virus 1; assay: Antiviral activity against pseudovirus HIV-1 HXB-2 harboring Env N425K mutant infected in human U87.CD4.CXCR4 cells assessed as reduction in viral infection pretreated for 30 mins before viral infection and measured after 3 days by luciferase based assay; assay type: functional, cell-based, M:B_HXB2R; outline: as §1
[12] = tested on: Human immunodeficiency virus 1; assay: Antiviral activity against Laboratory adapted HIV-1 LA1 infected in human PBMC cells assessed as reduction in viral transmission to TZM-bl cells pretreated for 1 hr before viral transmission and further incubated for 48 hrs by luciferase based assay; assay type: functional, organism-based; conditions: Human immunodeficiency virus 1, LA1, PBMC; outline: as §2
[13] = tested on: Human immunodeficiency virus 1; assay: Antiviral activity against clinical isolate HIV-1 92US073 infected in human PBMC cells assessed as reduction in viral transmission to TZM-bl cells pretreated for 1 hr before viral transmission and further incubated for 48 hrs by luciferase based assay; assay type: functional, cell-based; conditions: Human immunodeficiency virus 1, 92US073, PBMC; outline: as §2
[14] = tested on: Human immunodeficiency virus 1; assay: Antiviral activity against pseudovirus HIV-1 HXB-2 harboring Env S375W mutant infected in human U87.CD4.CXCR4 cells assessed as reduction in viral infection pretreated for 30 mins before viral infection and measured after 3 days by luciferase based assay; assay type: functional, cell-based, M:B_HXB2R; outline: as §1
[15] = tested on: Human immunodeficiency virus 1; assay: Antiviral activity against pseudovirus HIV-1 HXB-2 harboring Env S375H mutant infected in human U87.CD4.CXCR4 cells assessed as reduction in viral infection pretreated for 30 mins before viral infection and measured after 3 days by luciferase based assay; assay type: functional, cell-based, M:B_HXB2R; outline: as §1
[16] = Solubility in 2 % DMSO at pH 7.4 at 500 uM incubated for 90 mins in shaker by spectrophotometry; assay type: physicochemical
Outline: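 DMSO stock diluted to 500 μM in universal aqueous buffer pH 7.4 with 2 or 5% DMSO final; quadruplicate, 90 min shaking at room temperature in filter plate, vacuum filtered; filtrate in 20% acetonitrile read by UV absorbance at six wavelengths. Filtrate/standard ratio binned as ~500, 100–500 or <100 μM.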

[17] = Apparent permeability across apical to basolateral side in human Caco2 cells incubated for 2 hrs by LC-MS/MS analysis; assay type: ADME, cell-based, Caco-2; conditions: caco-2, 2 h
Outline: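 Caco-2 monolayers grown three weeks to differentiate; compound in transport buffer pH 7.4 (glucose, 10 mM HEPES, HBSS) added apical (A-B) or basal (B-A) side, with or without 100 μM verapamil; 2 h incubation, both sides sampled. Lucifer yellow 100 μM on A side checks integrity (≤2% transport). Papp = (dQ/dt)/(C0 × A); efflux ratio = Papp(B→A)/Papp(A→B).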

[18] = tested on: Human immunodeficiency virus 1; assay: Antiviral activity against clinical isolate HIV-1 CMU02 infected in human PBMC cells assessed as reduction in viral transmission to TZM-bl cells pretreated for 1 hr before viral transmission and further incubated for 48 hrs by luciferase based assay; assay type: functional, cell-based; conditions: Human immunodeficiency virus 1, CMU02, PBMC
[19] = tested on: Human immunodeficiency virus 1; assay: Antiviral activity against pseudovirus HIV-1 HXB-2 harboring Env S375Y mutant infected in human U87.CD4.CXCR4 cells assessed as reduction in viral infection pretreated for 30 mins before viral infection and measured after 3 days by luciferase based assay; assay type: functional, cell-based, M:B_HXB2R; outline: as §1
[20] = tested on: Human immunodeficiency virus 1; assay: Antiviral activity against clinical isolate HIV-1 BCF03 infected in human PBMC cells assessed as reduction in viral transmission to TZM-bl cells pretreated for 1 hr before viral transmission and further incubated for 48 hrs by luciferase based assay; assay type: functional, cell-based; conditions: Human immunodeficiency virus 1, BCF03, PBMC
[21] = tested on: Human immunodeficiency virus 1; assay: Antiviral activity against HIV-1 ADA infected in human MOLT-4 cells assessed as reduction in viral transmission to TZM-bl cells incubated for 48 hrs by luciferase based assay; assay type: functional, organism-based; conditions: Human immunodeficiency virus 1, ADA, MOLT-4, 48 h

COc1cnc(-n2cnc(C)n2)c2[nH]cc(C(=O)C(=O)N3CCN(C(=O)c4ccccc4)CC3)c12
IC50 [1]: 0.1 µM
IC50 [2]: 0.1 µM
IC50 [3]: 0.23 µM
IC50 [4]: 0.1 µM
IC50 [5]: > 1 µM
IC50 [6]: 0.008 µM
IC50 [7]: 0.1 µM
IC50 [8]: 0.008 µM
IC50 [9]: 0.1 µM
IC50 [10]: 0.1 µM
IC50 [11]: 0.008 µM
IC50 [12]: 0.1 µM
IC50 [13]: 0.1 µM
IC50 [14]: > 1 µM
IC50 [15]: > 1 µM
solubility kinetic at […], 500 µM [16]: < 100 µM
Papp [17]: 9.27 10^-6 cm/s
IC50 [18]: > 6 µM
IC50 [19]: > 1 µM
IC50 [20]: > 6 µM
IC50 [21]: 0.4 µM
